Assay outcomes deposited in PubChem by several laboratories.
CHO parental Ca: counter-screen: ATP calcium response change in parental CHO cells; 330,000 compounds, 0.63% hits; inhibition, % at 5.6 µM; parental CHO-K1, ATP-induced calcium, Fluo-8 fluorescence;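 active = inhibition above that plate's mean sample inhibition plus 3 SD, cut at about 26% in these data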;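 note: 0% = ATP-challenged DMSO wells and 100% = DMSO wells without ATP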
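Assay system: parental CHO cells; Read-out basis: percent inhibition of ATP-evoked calcium rise, normalized to controls; Benchmarks: ATP and no-ATP DMSO wells; Compound dosing: single nominal dose of 5.6 µM per compound; Signal: Fluo-8 calcium dye fluorescence; Also added: ATP as calcium-mobilizing challenge; Repeats: singlicate.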
GPR7 antag: human neuropeptides B/W receptor 1 antagonism | P48145 | GPR7-expressing cells, fluorescence antagonist assay | inhibition, % at 4.4 µM | 290,000 compounds, 1.1% hits; in the data active = inhibition above about 16%, passing the limit was not always enough;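 note: cells stimulated with the agonist NPW; 0% = agonist with vehicle and 100% = vehicle without agonist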
MPTP block: blocks calcium-induced mitochondrial swelling | isolated mouse mitochondria, Ca2+ swelling absorbance, 30 min | inhibition, % at 10 µM | 360,000 compounds, 1.4% hits;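 active = inhibition of 50% or more, scaled per plate between neutral and stimulator controls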;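 note: 0% = DMSO wells given calcium and 100% = 1 mM EGTA wells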
OX1R antag-1: blocks the human orexin 1 receptor; O43613; CHO/OX1R cells, Fluo-8 calcium fluorescence, orexin A; inhibition, % at 5 µM; 330,000 compounds, 0.43% hits; AID 434989;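 active = inhibition above its plate's threshold, mean inhibition of all tested compounds on the plate plus 3 SD, cut at about 37% in these data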;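 note: 0% = orexin A challenge wells and 100% = SB-334867-A antagonist wells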
Target sequence (O43613 whole entry, looked up): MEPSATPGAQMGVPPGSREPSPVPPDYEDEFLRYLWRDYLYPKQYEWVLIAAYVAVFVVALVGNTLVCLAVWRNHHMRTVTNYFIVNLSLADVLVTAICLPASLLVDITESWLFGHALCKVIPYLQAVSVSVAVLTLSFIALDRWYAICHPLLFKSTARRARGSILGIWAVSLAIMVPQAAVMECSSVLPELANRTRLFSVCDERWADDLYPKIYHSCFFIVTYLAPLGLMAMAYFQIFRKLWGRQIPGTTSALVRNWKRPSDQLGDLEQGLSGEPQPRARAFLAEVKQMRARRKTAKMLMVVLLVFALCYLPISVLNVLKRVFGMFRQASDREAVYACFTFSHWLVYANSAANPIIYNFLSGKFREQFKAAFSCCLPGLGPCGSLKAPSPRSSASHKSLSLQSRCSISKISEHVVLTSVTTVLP
OX1R antag-2: blocks the human orexin 1 receptor; inhibition, % at 6.6 µM; AID 485270; OX1R-expressing cells, FRET antagonist read-out; 330,000 compounds, 1.8% hits; in the data active = inhibition mostly above about 38%, no sharp cut-off; inactive = mostly below about 40%;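 note: 0% = agonist challenge alone and 100% = reference antagonist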
MPTP counter: Rhodamine 123 counter-screen of mitochondrial pore hits | shares compounds with MPTP block | isolated mitochondria, membrane potential, Rhodamine 123 fluorescence | inhibition, % at 10 µM | 5,000 compounds, 78% hits | AID 624504; in the data active = inhibition above about 22%;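 note: 0% = DMSO vehicle and 100% = positive control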
MPTP abs DR: dose response confirmation of mitochondrial permeability transition pore inhibitors. IC50, µM. 780 compounds, 58% hits. shares compounds with MPTP block. isolated mitochondria swelling, absorbance; in the data active = IC50 below about 20 µM
MPTP counter DR: active in counter-screen for permeability transition pore inhibitors. 780 compounds, 49% hits. AID 651564. shares compounds with MPTP block. IC50, µM. isolated mitochondria counterscreen, fluorescence read-out; in the data active = IC50 below about 80 µM
An asterisk follows results filed as active; i = inactive; x = no result shown; + = active, no number. Most compounds without a hit are left out; they make up all but 3.8% or so of the library.

SMILES	CHO parental Ca	GPR7 antag	MPTP block	OX1R antag-1	OX1R antag-2	MPTP counter	others
CCc1ccc(CNC(=O)c2ccc3c(c2)NC(=O)C(N2CCOCC2)S3)cc1 (configuration not stated)	-12.0	-1.1	-0.5	-17.8	4.8	x
CCN(CC)C(=O)CSc1nnc2c3ccccc3n(C)c2n1	-6.7	-5.0	0.4	-14.5	25.9	x
Cc1noc(C)c1COc1ccc(C(=O)OCC(=O)NCCN2C(=O)CSC2=O)cc1	5.2	-4.3	0.2	-12.8	18.7	x
CCCN(CC(=O)Nc1cc(Cl)cc(Cl)c1)CC(=O)Nc1ccc(F)c(F)c1F	-8.8	-1.6	56.9*	-12.3	26.4	58.8*
O=C(Cc1ccc(Cl)cc1Cl)Nc1cccc(S(=O)(=O)Nc2ccccc2F)c1	-16.1	-7.4	65.3*	-6.4	19.9	58.1*
CN(C)Cc1c(C(=O)N/N=C/c2cccc(OCc3ccccc3)c2)nnn1-c1nonc1N	-8.6	-11.6	65.0*	-12.0	9.9	80.2*
CCn1c(=N)n(CC(O)COc2ccc(C)cc2)c2ccccc21 (configuration not stated)	-12.3	-4.2	1.7	-28.4	0.1	x
O=C(CSc1nc2ccccc2o1)Nc1ccc(N2CCOCC2)c(Cl)c1	10.8	1.0	96.7*	32.3	17.9	93.4*
Cc1ccc(OCC(O)Cn2c(=N)n(CCN3CCOCC3)c3ccccc32)cc1 (configuration not stated)	-10.8	-4.5	51.6*	-13.0	16.9	-0.2	MPTP abs DR=i;MPTP counter DR=>80
COc1ccc(-c2ocnc2C(=O)N2CCN(C(c3ccccc3)c3ccccc3)CC2)cc1	-20.1	8.8	1.0	-39.7	8.2	x
O=C1C(Nc2ccccc2)=C/C(=N/S(=O)(=O)c2cccs2)c2ccccc21	-23.3	-6.0	10.1	-21.1	39.8	x
CC1(C)CC(=O)C=C(c2ccc(F)nc2)C1	-7.0	x	-0.3	-25.5	13.1	x
CCOC(=O)c1cnc2ccc(OCC)cc2c1NCc1ccccc1OC	-20.8	2.7	84.6*	-9.4	14.1	99.2*
Cc1nn(C)cc1CN(C)Cc1ccc(OCC(O)CN2CCCCC2)cc1 (configuration not stated)	-6.9	-19.3	1.6	-13.8	-2.5	x
Cc1nc(CN(C)C(=O)c2cc(COc3ccc4ncccc4c3)on2)cs1	23.2	5.6	99.3*	1.5	23.3	68.7*
COCCn1cnnc1SCC(=O)Nc1cc(OC)c([N+](=O)[O-])cc1C	9.0	0.3	0.2	-18.2	9.7	x
Cc1csc2c(N3CCN(C(=O)NC(C)(C)C)CC3)ncnc12	-3.5	-11.7	18.2	-16.0	9.2	x
CC(C)(C)NS(=O)(=O)c1ccc(CCC(=O)N2CCCC2)cc1	-14.9	7.4	-0.7	-11.7	13.6	x
Cc1ccc(F)cc1CNC(=O)c1cc(COc2ccc3ncccc3c2)on1	32.2*	-7.3	95.0*	36.5	36.9	105.2*
CC(C)(C)OC(=O)NCCCCCNC(=O)c1[nH]cnc1C(=O)NC1CCN(C(=O)OC(C)(C)C)CC1	-23.7	x	-0.5	-17.7	8.2	x
Clc1ccc(OCCN2CCN(c3ncnc4sccc34)CC2)cc1	11.2	19.7*	100.1*	5.3	48.6*	101.5*
CC(CCCC(C)(C)O)NC(=O)c1cc(COc2ccc3ncccc3c2)on1 (configuration not stated)	24.5*	-15.8	92.3*	-11.5	14.1	78.8*
CCc1ccc(NC(=O)CCC(=O)c2ccccc2)cc1	-12.9	8.3	-0.9	-13.3	0.8	x
CC(Cc1cccs1)NC(=S)Nc1ccc(Cl)c(Cl)c1 (configuration not stated)	-10.9	0.6	80.2*	-9.1	24.7	94.3*
CCCCNc1c(-c2cccc(-c3ccc(OC)cc3)c2)nc2ccc(C)cn12	73.8*	x	56.2*	46.5*	52.3	76.8*
SMILES	CHO parental Ca	GPR7 antag	MPTP block	OX1R antag-1	OX1R antag-2	MPTP counter	others
c1ccc2c(CSCCc3ccncc3)cccc2c1	-20.4	-7.6	-2.1	-30.3	27.6	x
C[C@@H]1CCCCO[C@H](CN(C)Cc2ccc(C(F)(F)F)cc2)[C@@H](C)CN([C@H](C)CO)C(=O)c2cc(NS(=O)(=O)c3cn(C)cn3)ccc2O1	x	x	-0.3	x	x	x
COCCCNC(=O)c1ccc2c(=O)n(CC3CCCO3)c(=S)[nH]c2c1 (configuration not stated)	-1.0	1.5	0.2	-26.0	12.2	x
CSc1nc2ccc(NS(=O)(=O)c3ccc4c(c3)OCCO4)cc2s1	16.9	-4.3	55.1*	7.2	46.1	101.0*
COc1cc2ccccc2cc1C(=O)N(CCN(C)C)c1nc2c(OC)ccc(OC)c2s1	-7.0	15.8	67.4*	5.6	14.3	-8.1	MPTP abs DR=>100;MPTP counter DR=52.1*
CC(C)Cn1c(N)c(C(=O)CSc2ccc3c(c2)OCCO3)c(=O)n(C)c1=O	54.5*	8.5	98.6*	21.1	23.0	86.2*
CCOC(=O)c1ccc(NC(=O)Cc2coc3cc4c(cc23)CCC4)cc1	13.8	-7.9	86.6*	-17.4	22.1	92.0*
CC(C)(C)c1ccc(OCCCn2ccnc2)cc1	-15.6	-1.7	+	-13.8	13.9	10.5	MPTP abs DR=13.3*;MPTP counter DR=27.2*
O=C1NC(=Nc2ccc(Cl)cc2)SC1Cc1cc(Cl)ccc1Cl (configuration not stated)	-16.5	-4.9	65.2*	-31.8	11.4	83.9*
COC(=O)C(C)(C)ONC(=O)Nc1ccc(Br)cc1	-6.2	-16.6	12.1	-19.6	30.1	x
COc1ccccc1NS(=O)(=O)c1cc(NC(=O)/C=C/c2cccs2)ccc1N1CCOCC1	-0.5	-8.3	1.4	-4.0	25.6	x
COc1ccc(CCN(C)C(=O)c2cc(S(=O)(=O)NCc3ccccc3)ccc2C)cc1OC	-24.4	x	1.5	-29.8	31.4	x
COCCNc1nc(NCc2cccc(OC)c2OC)c2sccc2n1	x	x	0.8	x	x	x
COc1ccccc1CNc1nc(NCc2cccc(OC)c2OC)c2sccc2n1	x	x	51.4*	x	x	94.7*
COc1ccc(NC(=O)Nc2cccc(C(F)(F)F)c2)cn1	40.8*	-5.8	100.0*	46.5*	20.8	89.9*
O=C(/C=C/NNC(=O)c1cccc(Br)c1)c1cccc(Br)c1	-9.5	5.5	51.0*	-31.4	19.4	58.2*
C=CCn1c(SCC2CCCCO2)nc2sc(CC)cc2c1=O (configuration not stated)	-21.1	-11.8	54.4*	-16.5	29.2	22.4*
Cc1c(Cl)cccc1NC(=S)NCCc1ccc(Cl)cc1	-6.8	-9.3	85.2*	-14.1	14.7	80.9*
CC(C)(C)c1nc(SCC(=O)c2ccccc2)c2ccccc2n1	-35.8	-13.1	0.1	-26.8	19.6	x
